Hck-Nef inh – inhibitors of Nef-activated human Hck kinase, primary screen, biochemical, Z-Lyte FRET, 384-well, Hck-YEEI; Tyrosine-protein kinase HCK (Homo sapiens), P08631; Recombinant Hck-YEEI plus Nef, Z-Lyte FRET kinase assay; inhibition, % at 20 µM; actives 0.68% (n = 220,000);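 active = Hck-Nef kinase inhibition above about 50%, limit read from the data; inactive = inhibition below that limit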;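 note: 0% = DMSO with Hck plus Nef and 100% = Hck alone without Nef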
RanGTP-Impb inh – inhibitors of RanGTP-importin-beta interaction, primary screen, biochemical, FRET, CFP-Ran, YFP-importin-beta, homogeneous. Ran GTPase (GTP-bound) - importin-beta complex. actives 1.1% (n = 300,000). AID 2216, 2009. inhibition, % (test concentration not listed). cell-free CFP-Ran/YFP-importin-beta FRET ratio;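 active = more than half of the replicate wells show a fall in the fluorescence ratio signal beyond about 16%, limit read from the data, passing the limit was not always enough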;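 note: 0% = DMSO wells and 100% = Ran loaded with GDP instead of GTP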
Runt-CBFb FRET – inhibitors of RUNX1 Runt–CBFb binding, primary screen, biochemical, FRET, Cerulean-Runt, Venus-CBFb, uHTS; Cerulean-Runt/Venus-CBFb FRET ratio 530/480, 1 h; inhibition, % at 20 µM; actives 0.46% (n = 220,000); AID 1496, 2009;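 active = inhibition over about 50% at 20 µM in the single-dose screen, limit read from the data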;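 note: 0% = DMSO wells and 100% = excess unlabeled CBFb competitor control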
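Assay system: Cerulean-tagged RUNX1 Runt domain (FRET donor) fusion protein / Amount: 100 nM each of Venus-CBFb and Cerulean-Runt domain / Medium: Tris buffer pH 7.5 with salts and BSA / Also added: Venus-CBFb 100 nM / Schedule: 1 h complex formation plus 1 h compound treatment, room temperature / Signal: FRET fluorescence / Read-out: loss of energy transfer signal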
Runt-SMMHC FRET – inhibitors of RUNX1 Runt–CBFb-SMMHC binding, primary screen, biochemical, FRET, Cerulean-Runt, Venus-CBFb-SMMHC, uHTS | actives 0.74% (n = 220,000) | inhibition, % at 20 µM | Cerulean-Runt/Venus-CBFb-SMMHC FRET ratio 530/480, 1 h | AID 1434, 2008;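 active = mean inhibition across duplicate retests at 20 µM reaching about 50%, limit read from the data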;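 note: 0% = DMSO wells and 100% = wells with excess untagged CBFb-SMMHC; inhibitors lower the FRET ratio by blocking Runt binding to CBFb-SMMHC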
RBBP9 inhibitor – human RBBP9 inhibitors, primary screen, biochemical, fluorescence polarization, FP-Rh probe, HTS | Serine hydrolase RBBP9 (Homo sapiens), O75884 | recombinant RBBP9 | inhibition, % at 7.94 µM | actives 0.2% (n = 220,000) | AID 1515, 2009;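 active = inhibition above the campaign mean of all tested compounds plus 3 SD, cut at about 14% in these data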;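 note: plate controls were DMSO wells with RBBP9 for no effect and wells lacking RBBP9 protein for full effect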
Target sequence (O75884 whole entry, looked up): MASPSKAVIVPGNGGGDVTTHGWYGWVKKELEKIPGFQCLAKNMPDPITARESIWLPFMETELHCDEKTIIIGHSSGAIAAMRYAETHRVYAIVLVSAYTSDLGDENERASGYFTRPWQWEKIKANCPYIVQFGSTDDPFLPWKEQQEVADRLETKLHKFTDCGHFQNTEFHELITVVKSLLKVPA
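System: RBBP9 protein / Quantity: 2.5 µM RBBP9 dispensing solution, before mixing / Also added: Serine-hydrolase probe FP-Rh, 375 nM pre-mixing / Dosing: 7.94 µM single dose, 0.794% DMSO / Timing: enzyme-compound preincubation 30 min, then probe labeling 45 min, 25 °C / Signal: FP readout at 525/598 nm / Controls: DMSO-treated enzyme wells and wells lacking RBBP9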
PfM18AAP inh-1 – PfM18AAP inhibitors, malaria aminopeptidase, primary screen, biochemical, QFRET, recombinant enzyme; H-Glu-NHMec fluorogenic cleavage; AID 1822, 2009; M18 aspartyl aminopeptidase (Plasmodium falciparum 3D7); inhibition, % at 7.35 µM; actives 1.2% (n = 290,000);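 active = inhibition above the campaign mean inhibition over all tested compounds plus 3 SD, cut at about 28% in these data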;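 note: 0% = plate median of test compound wells and 100% = 2 mM ZnCl2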
PfM18AAP inh-2 – PfM18AAP inhibitors, malaria aminopeptidase, confirmation, biochemical, QFRET, recombinant enzyme, triplicate; shares compounds with PfM18AAP inh-1; H-Glu-NHMec fluorogenic cleavage; inhibition, % at 7.35 µM; actives 28% (n = 2,400); AID 2170, 2009;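 active = mean inhibition over replicate wells above the hit cutoff set for the earlier primary screen, cut at about 29% in these data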;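 note: 0% = median of test compound wells and 100% = 2 mM ZnCl2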
CTSL1 counter – cathepsin L1 inhibitors, retest, confirmation, counter-screen for PFM18AAP inhibitor project, biochemical, QFRET, triplicate; shares compounds with PfM18AAP inh-1; purified cathepsin L1, Z-Leu-Arg-MCA fluorescence; inhibition, % at 5.96 µM; 2,400 tested, under 10 active;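 active = average inhibition across replicates above the hit cutoff set in the earlier primary screen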;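 note: 0% = median of test compound wells and 100% = Z-Phe-Ala-diazomethylketone 1 µM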
Target sequence (P07711 whole entry, looked up): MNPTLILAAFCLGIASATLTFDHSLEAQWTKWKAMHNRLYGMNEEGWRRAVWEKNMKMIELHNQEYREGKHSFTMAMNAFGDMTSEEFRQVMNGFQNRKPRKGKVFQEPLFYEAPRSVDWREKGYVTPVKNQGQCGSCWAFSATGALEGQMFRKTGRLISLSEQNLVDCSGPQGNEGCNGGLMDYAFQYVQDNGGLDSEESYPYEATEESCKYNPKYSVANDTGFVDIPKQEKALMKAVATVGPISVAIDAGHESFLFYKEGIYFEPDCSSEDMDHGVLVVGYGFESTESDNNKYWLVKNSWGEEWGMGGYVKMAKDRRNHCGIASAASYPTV
The depositor's hits bear a star; · = no result shown. This is a sample that favours compounds with a hit; in the whole collection about 2.9% have one here.

SMILES	Hck-Nef inh	RanGTP-Impb inh	Runt-CBFb FRET	Runt-SMMHC FRET	RBBP9 inhibitor	PfM18AAP inh-1	PfM18AAP inh-2	CTSL1 counter
COCC(COS(N)(=O)=O)C(C)C (stereo unspecified)	·	6	·	·	·	-9	·	·
Cc1ccc(Cn2c(SCC(=O)N(C)C3CCS(=O)(=O)C3)nc3ccccc3c2=O)cc1 (stereo unspecified)	·	1	·	·	·	·	·	·
CSc1n[nH]c2nc3c(c(=O)n12)C1(CCCC1)Cc1ccccc1-3	-3	14	22	50	1	-3	·	·
Oc1ccc(N2CCN(Cc3c(-c4ccccc4)nc4ccccn34)CC2)cc1	·	3	·	·	·	34*	-28	-10
CN(C)/N=C/C=C1\CCC/C(=C\c2ccc(F)c(F)c2)C1=O	23	-9	6	3	-11	38*	26	4
O=C(Nn1cnnc1)c1cc2c(s1)CCCCC2	6	-2	0	2	4	53*	55*	5
S=c1[nH]nc(Cn2nnc3ccccc32)n1-c1ccccc1	12	-1	1	6	-8	42*	0	0
CN(C)Cc1c(C(=O)N/N=C/CCc2ccccc2)nnn1-c1nonc1N	·	0	·	·	·	-6	·	·
Cn1c(C(=O)N2CCOCC2)cc2c(=O)n3ccccc3nc21	·	4	·	·	·	-2	·	·
CC(C)CN(CC(C)C)C(=O)c1cc(S(=O)(=O)N2CCCCC2)c[nH]1	·	1	·	·	·	0	·	·
c1ccc(-c2csc(Nc3cccnc3)n2)nc1	9	2	1	-4	12	1	·	·
O=C(NNc1cccc(Cl)n1)Nc1ccccc1Cl	1	-2	2	4	0	50*	34*	-3
COc1ccc(/C(C)=N/Nc2nc3ccccc3nc2C)cc1OC	17	7	-2	-1	-8	39*	-21	3
O=C(NNc1cccc(Cl)n1)Nc1ccc(F)cc1	7	1	4	3	-4	52*	44*	-2
COCc1[nH]nc2c1C(c1cc(OC)c(O)c(OC)c1)C(C#N)=C(N)O2 (stereo unspecified)	0	1	4	-8	-3	38*	-4	5
CCOc1ccc(NC(=S)NC(=O)/C=C/c2ccco2)cc1	·	2	·	·	·	-1	·	·
O=C(N/N=C/c1ccc([N+](=O)[O-])cc1)c1ccc(COc2ccccc2-c2ccccc2)cc1	29	-1	1	2	-8	-1	·	·
Oc1ccc(-c2csc(Nc3ccccn3)n2)cc1O	·	-1	·	·	·	64*	47*	-4
COc1cc(/C=N/Nc2nc(C)cc(=O)[nH]2)ccc1O	·	5	·	·	·	19	·	·
COc1cc(OC)cc(C(=O)Nn2cnnc2)c1	18	3	-1	0	-1	36*	30*	3
O=C(NC(=S)Nn1cnnc1)c1ccccc1Cl	15	0	19	-5	-10	83*	52*	-7
COc1ccc(CC(=O)NNC(=O)CSc2ccc(C)cc2)cc1	-17	0	0	1	0	12	·	·
O=c1oc(-c2ccc(Cl)c(Cl)c2)nn1-c1ccc(C(F)(F)F)cn1	10	-1	0	2	-5	2	·	·
CCNC(=O)/C(C#N)=C/c1c(N(Cc2ccccc2)Cc2ccccc2)nc2ccccn2c1=O	3	4	8	22	-7	3	·	·
COc1ccc(N2CCN(CCCn3c(=S)[nH]c4ncccc4c3=O)CC2)cc1	0	9	4	-8	7	45*	-38	-10
SMILES	Hck-Nef inh	RanGTP-Impb inh	Runt-CBFb FRET	Runt-SMMHC FRET	RBBP9 inhibitor	PfM18AAP inh-1	PfM18AAP inh-2	CTSL1 counter
O=C1CSC(=S)N1/N=C/c1cccc(C(F)(F)F)c1	·	-3	·	·	·	40*	-6	-4
O=C(NNc1ccccc1[N+](=O)[O-])Nc1ccc(F)cc1	11	2	1	3	-8	38*	1	4
O=C(COc1ccc2ccccc2c1Br)Nn1cnnc1	3	3	0	1	2	56*	37*	-2
COC(=O)c1c(C(=O)OC)c(-c2cccc(F)c2)n2c1CS(=O)(=O)C2	·	2	·	·	·	-8	·	·
Cc1ccc(NC(=O)Cn2sc3nc(C)cc(C)c3c2=O)c(Cl)c1	-145	-3	-4	51*	-3	67*	45*	5
COc1ccc(S(=O)(=O)N2CCN(C(=O)CN3C(=O)NC(C)(c4ccc5ccccc5c4)C3=O)CC2)cc1 (stereo unspecified)	·	0	·	·	·	·	·	·
CCc1ccc(N2CSC3=C(C#N)C(c4cccs4)CC(=O)N3C2)cc1 (stereo unspecified)	13	-4	17	28	-6	44*	-5	1
NC(=O)Cc1c[nH]c2cccc(O)c12	3	-11	0	-4	1	47*	12	-5
Cc1ccc(OCC(=O)Nn2cnnc2)c(Br)c1	6	6	-1	-3	6	66*	57*	5
Oc1ccc(/C=N/NC(=S)N/N=C/c2ccc(O)cc2)cc1	28	-6	15	13	-4	34*	6	19*
COc1ccc(OCC(=O)Nc2ccc3c(c2)nc(CCN2CCN(C)CC2)n3C)cc1	·	2	·	·	·	3	·	·
COc1ccc(C(=O)NCc2nnc(SCC(=O)Nc3nnc(C)s3)o2)cc1	7	-5	7	3	-2	35*	-30	-1
CC(=Nc1ccc(O)cc1)c1sc2ccccc2c1O	4	2	-22	-98	0	55*	-39	3
Cc1snc(SCC(=O)c2ccc([N+](=O)[O-])cc2)c1C#N	-56	·	21	60*	-14	45*	-22	6
C[n+]1ccc(C(=O)Nc2ccccc2Cl)cc1	·	0	·	·	·	-16	·	·
CC1=NCCN1S(=O)(=O)c1ccccc1[N+](=O)[O-]	22	6	1	-3	-4	0	·	·
O=C(CCCOc1ccccc1)N1CCCCC1	1	5	1	-3	0	-3	·	·
